Assays:
[1] = target: T1, UGT1A1 (Homo sapiens, UniProt P22309); experiment: UGT1A1 inhibition; format: biochemical
T1 sequence (P22309 26-533): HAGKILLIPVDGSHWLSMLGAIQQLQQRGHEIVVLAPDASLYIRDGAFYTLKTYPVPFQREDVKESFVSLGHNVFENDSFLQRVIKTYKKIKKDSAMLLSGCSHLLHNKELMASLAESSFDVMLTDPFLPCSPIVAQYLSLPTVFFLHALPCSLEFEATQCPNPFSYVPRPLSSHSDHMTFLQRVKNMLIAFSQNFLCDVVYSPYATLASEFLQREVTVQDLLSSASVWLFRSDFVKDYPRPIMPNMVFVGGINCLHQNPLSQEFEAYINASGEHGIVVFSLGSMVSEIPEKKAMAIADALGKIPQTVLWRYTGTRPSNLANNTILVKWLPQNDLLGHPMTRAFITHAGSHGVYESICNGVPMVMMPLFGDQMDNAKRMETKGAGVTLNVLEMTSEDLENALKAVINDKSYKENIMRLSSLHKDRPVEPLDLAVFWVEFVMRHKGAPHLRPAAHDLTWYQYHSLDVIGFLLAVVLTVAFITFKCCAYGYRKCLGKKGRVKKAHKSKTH

[2] = MAD study plasma pharmacokinetics; format: in vivo, human; details: for half-life / concentration at 24 h / Cmax: human, plasma, oral; for concentration at 24 h: C24 GM (CV%); for Cmax: Cmax GM (CV%)
Method in brief: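 EDTA plasma was sampled at 0–24 h postdose on days 1 and 14, intensively on day 28, and at trough on days 5–25. Drug was measured by validated LC-MS/MS. Parameters are noncompartmental, with trapezoidal and log-trapezoidal AUC. Half-life is ln2/k from a least-squares terminal slope on days 14 and 28.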

[3] = test system: plasma Aβ40, Aβ42, and total Aβ; experiment: SAD study pharmacodynamic effects on plasma Aβ; format: in vivo, human
Method in brief: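 Single oral doses of 10–1200 mg were given as solution or capsule. Blood tubes were inverted and iced, then centrifuged within 30 min at room temperature for 15 min at about 1000g. Plasma was stored at −80°C. Aβ40 and Aβ42 were measured by Luminex duplex immunoassay and total Aβ by MSD, in duplicate.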

[4] = test system: plasma Aβ40, Aβ42, and total Aβ; experiment: MAD study pharmacodynamic effects on plasma Aβ; format: in vivo, human
Method in brief: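 Healthy volunteers were dosed once daily at 50, 100 or 200 mg for up to 28 days. EDTA plasma was stored at −80°C. Aβ40 and Aβ42 were measured by Luminex duplex immunoassay (LLOQ 30 and 3 pg/ml) and total Aβ by MSD (LLOQ 50 pg/ml), in duplicate. Values are % change from baseline, analysed by repeated-measures ANCOVA.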

[5] = SAD study safety and tolerability; format: in vivo, human
Method in brief: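 Single-dose subjects, placebo-controlled and double-blind, were assessed by vital signs, physical examination, 12-lead ECG and clinical laboratory tests. AEs were spontaneously reported or elicited, and their onset, duration, intensity, seriousness, relatedness and action taken were recorded. AEs were tabulated by MedDRA 12.1 system organ class and preferred term.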

[6] = 50 mg, MAD panel 1, 50 mg once daily, day 1
[7] = 50 mg, MAD panel 1, 50 mg once daily, day 14
[8] = 50 mg, MAD panel 1, 50 mg once daily, day 28

With `CNc1nc(Nc2ccc(-n3cnc(C)n3)c(OC)c2)nc2c1CC[C@H]2c1ccc(F)cc1` [BMS-932481, (S)-7-(4-fluorophenyl)-N2-(3-methoxy-4-(3-methyl-1H-1,2,4-triazol-1-yl)phenyl)-N4-methyl-6,7-dihydro-5H-cyclopenta[d]pyrimidine-2,4-diamine] the IC50 [1] was 1340 nM, the steady state achieved ([2]; MAD 50- and 100-mg dose groups) was no more than 14 days and the “dose proportionality of plasma exposure” value ([2]; MAD day 14) was “greater than dose proportionality”. For the same compound, the “slope for AUCτ versus dose” value ([2]; MAD day 14, 95% CI, 1.03–1.88, r^2 = 0.81) was 1.46, the “slope for Cmax versus dose” value ([2]; MAD day 14, 95% CI, 1.06–1.67, r^2 = 0.9) was 1.36 and the “dose proportionality of plasma exposure” value ([2]; first dose (day 1) of multiple-dose administrations, 50 to 200 mg) was “dose proportional”. It also gave a half-life ([2]; 50 mg) of 1440 min, a concentration at 24 h [2, 6] of 47 ng/mL and a concentration at 24 h [2, 7] of 204 ng/mL. For the same compound, the concentration at 24 h [2, 8] was 165 ng/mL, the Cmax [2, 6] was 134 ng/mL and the Cmax [2, 7] was 323 ng/mL. It also gave a Cmax [2, 8] of 293 ng/mL, a half-life ([2]; 100 mg) of 1740 min and a concentration at 24 h ([2]; 100 mg, MAD panel 2, 100 mg once daily, day 1) of 87 ng/mL. The half-life ([2]; 200 mg) was 2220 min, the concentration at 24 h ([2]; 200 mg, MAD panel 3, 200 mg once daily, day 1) was 220 ng/mL and the “accumulation after multiple dosing” value ([2]; multiple dosing) was “approximately 3 fold”. For the same compound, the “change in plasma total Aβ” value ([3]; single dose cohorts) was “No changes”, the “effect on plasma Aβ42 and Aβ40” value ([3]; single-dose) was “dose-dependently decreased” and the “decrease of plasma Aβ40 levels” value ([4]; MAD 50-mg dose, up to) was 40%–50. The “plasma Aβ42 during the dosing period” value ([4]; MAD 100- and 200-mg cohorts) was “below the limit of quantitation”, the “reduction of plasma Aβ42 levels” value ([4]; MAD 200-mg cohort, day 35 (11 days after the last dose)) was 46% and the “change in plasma total Aβ” value ([4]; multiple dose cohorts) was “No changes”. For the same compound, the “effect on plasma Aβ42 and Aβ40” value ([4]; multiple-dose administrations) was “dose-dependently decreased”, the “findings on ECG parameters” value [5] was “no clinical relevant findings” and the AEs ([5]; 10 mg) was 3 (50.0) n (%). For the same compound, the Deaths ([5]; 10 mg) was 0 n (%), the “Discontinuation due to AEs” value ([5]; 10 mg) was 0 n (%) and the “Drug-related AEs” value ([5]; 10 mg) was 0 n (%). For the same compound, the SAEs ([5]; 10 mg) was 0 n (%), the AEs ([5]; 30 mg) was 2 (33.3) n (%) and the Deaths ([5]; 30 mg) was 0 n (%). The “Discontinuation due to AEs” value ([5]; 30 mg) was 0 n (%), the “Drug-related AEs” value ([5]; 30 mg) was 0 n (%) and the SAEs ([5]; 30 mg) was 0 n (%). The AEs ([5]; 100 mg) was 1 (16.7) n (%), the Deaths ([5]; 100 mg) was 0 n (%) and the “Discontinuation due to AEs” value ([5]; 100 mg) was 0 n (%). For the same compound, the “Drug-related AEs” value ([5]; 100 mg) was 0 n (%), the SAEs ([5]; 100 mg) was 0 n (%) and the AEs ([5]; 300 mg P2 (cross-over phase 2)) was 0 n (%). The Deaths ([5]; 300 mg P2 (cross-over phase 2)) was 0 n (%), the “Discontinuation due to AEs” value ([5]; 300 mg P2 (cross-over phase 2)) was 0 n (%) and the “Drug-related AEs” value ([5]; 300 mg P2 (cross-over phase 2)) was 0 n (%). The SAEs ([5]; 300 mg P2 (cross-over phase 2)) was 0 n (%), the AEs ([5]; 300 mg P3 (cross-over phase 3)) was 1 (16.7) n (%) and the Deaths ([5]; 300 mg P3 (cross-over phase 3)) was 0 n (%). The “Discontinuation due to AEs” value ([5]; 300 mg P3 (cross-over phase 3)) was 0 n (%), the “Drug-related AEs” value ([5]; 300 mg P3 (cross-over phase 3)) was 0 n (%) and the SAEs ([5]; 300 mg P3 (cross-over phase 3)) was 0 n (%). The AEs ([5]; 300 mg P (cross-over phase 1)) was 0 n (%), the Deaths ([5]; 300 mg P (cross-over phase 1)) was 0 n (%) and the “Discontinuation due to AEs” value ([5]; 300 mg P (cross-over phase 1)) was 0 n (%). For the same compound, the “Drug-related AEs” value ([5]; 300 mg P (cross-over phase 1)) was 0 n (%), the SAEs ([5]; 300 mg P (cross-over phase 1)) was 0 n (%) and the AEs ([5]; 600 mg) was 0 n (%). The Deaths ([5]; 600 mg) was 0 n (%), the “Discontinuation due to AEs” value ([5]; 600 mg) was 0 n (%) and the “Drug-related AEs” value ([5]; 600 mg) was 0 n (%). The SAEs ([5]; 600 mg) was 0 n (%), the AEs ([5]; 900 mg) was 3 (50.0) n (%) and the Deaths ([5]; 900 mg) was 0 n (%). For the same compound, the “Discontinuation due to AEs” value ([5]; 900 mg) was 0 n (%), the “Drug-related AEs” value ([5]; 900 mg) was 1 (16.7) n (%) and the SAEs ([5]; 900 mg) was 0 n (%). The Deaths ([5]; 900 mg C (CSF panel)) was 0 n (%), the “Discontinuation due to AEs” value ([5]; 900 mg C (CSF panel)) was 0 n (%) and the “Drug-related AEs” value ([5]; 900 mg C (CSF panel)) was 1 (10.0) n (%). For the same compound, the SAEs ([5]; 900 mg C (CSF panel)) was 0 n (%), the AEs ([5]; 900 mg El (elderly)) was 0 n (%) and the Deaths ([5]; 900 mg El (elderly)) was 0 n (%). The “Discontinuation due to AEs” value ([5]; 900 mg El (elderly)) was 0 n (%), the “Drug-related AEs” value ([5]; 900 mg El (elderly)) was 0 n (%) and the SAEs ([5]; 900 mg El (elderly)) was 0 n (%). The AEs ([5]; 1200 mg) was 0 n (%), the Deaths ([5]; 1200 mg) was 0 n (%) and the “Discontinuation due to AEs” value ([5]; 1200 mg) was 0 n (%). For the same compound, the “Drug-related AEs” value ([5]; 1200 mg) was 0 n (%), the SAEs ([5]; 1200 mg) was 0 n (%) and the “tolerability after a single dose” value ([5]; 10 to 1200 mg, healthy subjects) was “generally well tolerated”. The AEs ([5]; all treated) was 17 (27.9) n (%), the Deaths ([5]; all treated) was 0 n (%) and the “Discontinuation due to AEs” value ([5]; all treated) was 0 n (%). For the same compound, the “Drug-related AEs” value ([5]; all treated) was 2 (3.3) n (%), the SAEs ([5]; all treated) was 0 n (%) and the “participants with drug-related AEs” value ([5]; two participants) was 3.3%.

Source: publication PMC4931877 (The Journal of Pharmacology and Experimental Therapeutics, 2016)
